The source of these data is ChEMBL document CHEMBL1124688, “9,11-Epoxy-9-homo-14-thiaprost-5-enoic acid derivatives: potent thromboxane A2 antagonists” (J Med Chem, 1989).

The species named for test [1] is Rattus norvegicus. As to the kind of experiment: Concentration required to elicit 50% of the maximal contraction of rat stomach strip. It counts as functional. Summed up: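 Rat stomach strip contraction was measured as the concentration giving 50% of the maximal contraction produced by 3×10^-7 M serotonin.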
For test [2], the system named is Cavia porcellus. As to the kind of experiment: Inhibition of arachidonic acid-induced response in guinea pigs by 1 mg/kg of intravenously administered compound. The class given is functional. Also noted: scale not given: the % may be the effect or the level left. The following applies: route intravenous. Summed up: (§1)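 Anesthetized guinea pigs were challenged with arachidonic acid, and lung mechanics (lung resistance, dynamic compliance) and mean arterial blood pressure were recorded. Compounds were given as a 1.0 mg/kg rapid iv infusion, with n = 5 versus vehicle. Inhibition above 100% denotes reversal of the blood-pressure response.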

The species entered for test [3] is Cavia porcellus. As to the kind of experiment: Duration of action of compound for inhibition of arachidonic acid-induced response in guinea pigs. The class given is functional.
Test [4] has as its system Cavia porcellus. As to the kind of experiment: Change in mean arterial blood pressure(MABP) in guinea pigs by 1 mg/kg of intravenously administered compound. It counts as functional, Artery. The conditions noted are these: route intravenous, 1 mg/kg. Summed up:
as §1

For test [5], the species on record is Homo sapiens. As to the kind of experiment: Percentage stimulation on the synthesis of PGE-2 at a dose of 333 uM. The class given is functional. The essentials:
(§2)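 Arachidonic acid metabolism was measured in a lysed platelet preparation. Thromboxane synthesis (as TxB2) and PGE2 production were determined at each listed test concentration.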

The species entered for test [6] is Cavia porcellus. As to the kind of experiment: In vitro evaluation for antagonist activity against the contraction-induced by histamine (1 ug/mL). The conditions noted are these: read-out: I50. It counts as functional. The essentials: (§3)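 Guinea pig trachea spirals were contracted by either 9,11-azo-PGH2 (a stable PGH2/TxA2 mimetic) or histamine, and compounds were tested for blockade of these contractions.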

For test [7], the species on record is Homo sapiens. As to the kind of experiment: (§4) Percent inhibition on the synthesis of thromboxane B2 at a dose of 100 uM. It counts as functional. Summed up: as §2
The species named for test [8] is Homo sapiens. As to the kind of experiment: (§5) Percentage stimulation on the synthesis of PGE-2 at a dose of 10 uM. The class given is functional. The essentials: as §2
For test [9], the species on record is Cavia porcellus. As to the kind of experiment: In vitro evaluation for antagonist activity against the contraction-induced by 9,11-azo-PGH2 (0.1 ug/mL). It counts as functional. The following applies: read-out: I50. The essentials:
as §3

The species entered for test [10] is Homo sapiens. As to the kind of experiment: In vitro evaluation for arachidonic acid induced platelet aggregation of human platelet-rich plasma. The class given is functional. The conditions noted are these: read-out: I50. The essentials: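 Human platelet-rich plasma was aggregated with arachidonic acid (800 μM). An ADP (20 μM)-induced aggregation run served as a counter-screen.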

For test [11], the species on record is Homo sapiens. As to the kind of experiment: Percent inhibition on the synthesis of thromboxane B2 at a dose of 333 uM. The class given is functional. The essentials:
as §2

For test [12], the species on record is Homo sapiens. As to the kind of experiment: Percentage stimulation on the synthesis of PGE-2 at a dose of 1000 uM. It counts as functional. The essentials: as §2
Test [13] is filed under the species Homo sapiens. As to the kind of experiment: (§6) Percent inhibition on the synthesis of thromboxane B2 at a dose of 1000 uM. It counts as functional. The essentials:
as §2

Test [14] is filed under the species Homo sapiens. As to the kind of experiment: Percentage stimulation on the synthesis of PGE-2 at a dose of 33 uM. It counts as functional. The essentials:
as §2

The target of a further test is T1, Thromboxane A2 receptor (Homo sapiens, UniProt P21731).
T1 sequence (P21731 whole entry): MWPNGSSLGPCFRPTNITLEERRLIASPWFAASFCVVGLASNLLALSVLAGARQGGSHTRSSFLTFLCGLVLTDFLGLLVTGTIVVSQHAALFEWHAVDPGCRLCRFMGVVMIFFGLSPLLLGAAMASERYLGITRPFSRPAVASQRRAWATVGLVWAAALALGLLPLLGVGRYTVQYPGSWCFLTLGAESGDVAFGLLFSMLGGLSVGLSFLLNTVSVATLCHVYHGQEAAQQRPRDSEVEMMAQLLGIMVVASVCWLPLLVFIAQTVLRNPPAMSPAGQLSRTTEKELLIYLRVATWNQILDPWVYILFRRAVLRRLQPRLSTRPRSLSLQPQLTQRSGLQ
As to the kind of experiment: Inhibition of specific binding of HSQ(5,6-di-3H-SQ 29,548) in washed platelets. Also noted: species or system Cavia porcellus.

The species named for test [15] is Rattus norvegicus. As to the kind of experiment: maximal contraction of rat stomach strip by 3 x 10e -7M serotonin. The class given is functional.
Test [16] is filed under the species Homo sapiens. As to the kind of experiment: Percentage stimulation on the synthesis of PGE-2 at a dose of 100 uM. The class given is functional. Summed up:
as §2

For test [17], the species on record is Homo sapiens. As to the kind of experiment: Percentage stimulation on the synthesis of PGE-2 was at a dose of 100 uM. The class given is functional. The essentials:
as §2

Test [18] is filed under the species Homo sapiens. Described as §4. It counts as functional. The essentials: as §2
The source holds these as a separate data set.

The species named for test [19] is Homo sapiens. The test is described as §5. It counts as functional. Summed up:
as §2
This is another data set of the same source.

The species entered for test [20] is Homo sapiens. As to the kind of experiment: Percent inhibition on the synthesis of thromboxane B2 at a dose of 10 uM. It counts as functional. Summed up: as §2
The species named for test [21] is Homo sapiens. The test is described as §6. It counts as functional. The essentials:
as §2
The source holds these as a separate data set.

Test [22] is filed under the species Homo sapiens. As to the kind of experiment: Percentage stimulation on the synthesis of PGE-2 was at a dose of 1000 uM. The class given is functional. Summed up:
as §2

“And” between values parts separate entries of the source, which are not always exact repeats. Identical values can stand only once.

Regarding `O=C(O)CCC/C=C\CC1C2CCC(O2)C1CSCCOc1ccccc1` (configuration not stated), in the test listed under Rattus norvegicus [1], the A50 was 0.1 µM.

As for `CCCCSCC1C2CCC(O2)C1C/C=C\CCCC(=O)O` (configuration not stated), the Activity in the test on Cavia porcellus [2] is 136% and 180%. The Duration in the test listed under Cavia porcellus [3] is reported as under 60 min. In the test on Cavia porcellus [4], the Agonist activity was 58% and 98%.

The term Inhibition denotes the percentage by which the read-out fell short of the control. In general, Kd refers to the equilibrium constant for the complex coming apart. `C=CCSCC1C2CCC(O2)C1C/C=C\CCCC(=O)O` (configuration not stated): the Stimulation in the test filed under Homo sapiens [5] came to 1650%; in the test filed under Homo sapiens [8] it was 220%; in the test filed under Homo sapiens [12] it was 1820%; in the test listed under Homo sapiens [14] it was 380%; in the test listed under Homo sapiens [16] it was 860%. Also, the figures for the IC50 in the test listed under Cavia porcellus [6], in the test filed under Cavia porcellus [9] and in the test listed under Homo sapiens [10] were over 100000 nM, 3800 nM and 500 nM, respectively. Also, the Activity in the test with Cavia porcellus [2] is 273% and 98%. For the same compound, the Inhibition came out at 22.1% in the test filed under Homo sapiens [7], 51.8% in the test filed under Homo sapiens [11] and 61.5% in the test filed under Homo sapiens [13]. The Duration in the test filed under Cavia porcellus [3] was over 60 min. The compound further had a Kd at Thromboxane A2 receptor of 76 nM. In the test listed under Rattus norvegicus [15], this compound displayed a Contraction of 26%. In addition, the Agonist activity with Cavia porcellus [4] is 115% and 165%.

On to `CCSCC1C2CCC(O2)C1C/C=C\CCCC(=O)O` (configuration not stated), for which the Contraction in the test listed under Rattus norvegicus [15] was 13%.

By inhibition is commonly meant the change of the read-out against control, counted positive when it falls. As to `CCCCCSCCC1C2CCC(O2)C1C/C=C\CCCC(=O)O` (configuration not stated), the figures for the Stimulation in the test filed under Homo sapiens [17], in the test listed under Homo sapiens [19] and in the test filed under Homo sapiens [22] were -45%, 13% and -75%, respectively. In addition, the inhibition in the test listed under Homo sapiens [18] was determined as 80%; in the test listed under Homo sapiens [20], 33%; in the test listed under Homo sapiens [21], 90%.

`CCCCCC(C)SCC1C2CCC(O2)C1C/C=C\CCCC(=O)O` (configuration not stated): the Duration in the test filed under Cavia porcellus [3] stood at 0 min.

With `CCCCCCS(=O)(=O)CC1C2CCC(O2)C1C/C=C\CCCC(=O)O` (configuration not stated), the A50 in the test filed under Rattus norvegicus [1] stood at 8 µM.

As for `CCCCCCSC[C@H]1C2CC[C@@H](O2)[C@H]1C/C=C\CCCC(=O)O` (single isomer, unassigned; (+)), the Contraction in the test listed under Rattus norvegicus [15] came out at 6%.

In turn, `CCCCCCSC[C@H]1C2CCC(O2)[C@H]1C/C=C\CCCC(=O)O` (some centres not stated) registered an A50 in the test filed under Rattus norvegicus [1] of 39 µM.

Compound `CSCC1C2CCC(O2)C1C/C=C\CCCC(=O)O` (configuration not stated) yielded a Contraction in the test filed under Rattus norvegicus [15] of 30%.

Compound `CSCSCC1C2CCC(O2)C1C/C=C\CCCC(=O)O` (configuration not stated) gave a Contraction in the test listed under Rattus norvegicus [15] of 28%.

Turning to `O=C(O)CCCC=CCC1C2CCC(O2)C1CSC/C=C/c1ccccc1` (configuration not stated), in the test filed under Rattus norvegicus [1], the A50 is 0.7 µM.

For the compound `C=CCCSCC1C2CCC(O2)C1C/C=C\CCCC(=O)O` (configuration not stated), in the test filed under Homo sapiens [10], the IC50 came out at 200 nM. Moreover, at Thromboxane A2 receptor, the Kd is 49 nM. Besides, in the test filed under Rattus norvegicus [1], the A50 worked out at 32 µM.
